Measured values published in ChEMBL document CHEMBL1159121, “Synthesis, in vitro structure-activity relationship, and in vivo studies of 2-arylthiazolidine-4-carboxylic acid amides as anticancer agents” (Bioorg Med Chem, 2010).
pIC50: −log10 of the molar value.

Tests used:
Malme-3M = assay: Growth inhibition of human MALME-3M cells; assay type: functional
T47D = assay: Growth inhibition of human T47D cells; assay type: functional
A-375 = assay: Antitumor activity against human A375 cells xenografted in athymic nude mouse assessed as tumor growth inhibition at 5 mg/kg, ip once daily administered 7 days after inoculation for 22 days; assay type: functional; parameters: scale not given: the % may be the effect or the level left; conditions: route intraperitoneal
How it was run: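 Male athymic nude mice, 4–5 weeks old, received 2.5 × 10^6 A375 cells (FBS-free DMEM mixed 1:1 with Matrigel) subcutaneously in the right dorsal flank. At about 150 mm3 (~day 7), mice were grouped by tumor size (n = 8). Drug in 80% Tween 80/20% Captex 200 was injected daily, with vehicle controls i.p. Calipers twice weekly (a×b²×0.5); % reduction at day 22 = 100×[(T–T0)/(C–C0)]. Body weight tracked.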

PC-3 = assay: Antiproliferative activity against human PC3 cells after 96 hrs by SRB assay; assay type: functional, cell-based; conditions: PC-3, 96 h
[1] = read-out: LC50 (the source's name)

`CCCCCCCCCCCCCCCCNC(=O)[C@@H]1CSC(c2ccc(NC(C)=O)cc2)N1` (mixture of isomers) showed a GI50 (Malme-3M) of 320 nM, a TGI (Malme-3M) of 1110 nM and a CC50 (Malme-3M; [1]) of 3950 nM. For the same compound, the GI50 (T47D) was 240 nM, the TGI (T47D) was 530 nM and the CC50 (T47D; [1]) was 2300 nM. The Activity (A-375) was 25%.

In the case of `CCCCCCCCCCCCCCCCCCNC(=O)[C@@H]1CSC(c2ccccc2)N1` (mixture of isomers), the pIC50 (PC-3) was 5.00.
